The results in this text go back to article PMC11327602 (Heliyon, 2024).

A short description of one experiment: ABTS method. As to conditions: for IC50: read-out: ABTS scavenging IC50.
The target in a further experiment is α-Glucosidase (Saccharomyces cerevisiae, UniProt P53341). The experiment is described as follows: α-Glucosidase inhibition assay. In kind it is biochemical. The procedure, abridged:
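Test compound (200–800 μg/mL) pre-incubated 5 min at 37 °C with 2 % w/v starch (sucrose) solution in 0.2 M Tris buffer, pH 8.0. 5 mM p-nitrophenyl-α-D-glucopyranoside added intermittently, then α-glucosidase (1 U/mL), 40 min at 35 °C. Stopped with […]; absorbance read at 405 nm. % inhibition = (control − sample)/control × 100; samples above 50 % taken to IC50.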

In experiment [1] the target is Bacillus Pasteurii urease (Sporosarcina pasteurii, UniProt P41020). The experiment in a line: Urease inhibition assay. It is filed as biochemical. As to conditions: 3 experiments.
Bacillus Pasteurii urease, sequence (P41020 whole entry): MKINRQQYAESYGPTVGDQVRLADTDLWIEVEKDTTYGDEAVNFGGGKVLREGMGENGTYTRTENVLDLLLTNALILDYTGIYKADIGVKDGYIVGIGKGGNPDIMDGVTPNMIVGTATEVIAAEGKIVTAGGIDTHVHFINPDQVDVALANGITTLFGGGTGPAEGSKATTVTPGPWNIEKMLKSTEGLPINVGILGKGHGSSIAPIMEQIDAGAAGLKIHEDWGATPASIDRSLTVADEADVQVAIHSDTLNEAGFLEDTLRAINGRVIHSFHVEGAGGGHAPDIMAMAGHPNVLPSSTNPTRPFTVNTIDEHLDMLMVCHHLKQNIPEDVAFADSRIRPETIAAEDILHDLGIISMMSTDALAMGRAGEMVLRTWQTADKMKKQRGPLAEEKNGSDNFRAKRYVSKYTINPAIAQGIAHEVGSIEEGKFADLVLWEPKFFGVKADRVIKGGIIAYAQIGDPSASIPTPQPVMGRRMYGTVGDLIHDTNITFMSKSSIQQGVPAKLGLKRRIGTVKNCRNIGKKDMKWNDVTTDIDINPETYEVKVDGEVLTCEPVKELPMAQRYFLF
Bacillus Pasteurii urease, sequence (P41021 whole entry partner): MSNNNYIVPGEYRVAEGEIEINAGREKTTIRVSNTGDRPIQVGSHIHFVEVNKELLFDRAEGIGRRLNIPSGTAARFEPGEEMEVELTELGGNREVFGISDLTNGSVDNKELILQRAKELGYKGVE
Bacillus Pasteurii urease, sequence (P41022 whole entry partner): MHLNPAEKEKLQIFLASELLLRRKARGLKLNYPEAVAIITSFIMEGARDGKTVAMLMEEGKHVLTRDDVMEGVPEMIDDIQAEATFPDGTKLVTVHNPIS
Experiment [2] is described as follows: DPPH free radical scavenging activity. As to conditions: for IC50: read-out: DPPH scavenging IC50.
Experiment [3] can be described thus: Superoxide anion scavenging assay. As to conditions: for IC50: read-out: superoxide anion scavenging IC50.
For another experiment, the target named is jack bean urease (Canavalia ensiformis, UniProt P07374). The experiment in a line: Urease inhibition assay. In kind it is biochemical. As to conditions: for IC50: 3 experiments.
jack bean urease, sequence (P07374 whole entry, looked up): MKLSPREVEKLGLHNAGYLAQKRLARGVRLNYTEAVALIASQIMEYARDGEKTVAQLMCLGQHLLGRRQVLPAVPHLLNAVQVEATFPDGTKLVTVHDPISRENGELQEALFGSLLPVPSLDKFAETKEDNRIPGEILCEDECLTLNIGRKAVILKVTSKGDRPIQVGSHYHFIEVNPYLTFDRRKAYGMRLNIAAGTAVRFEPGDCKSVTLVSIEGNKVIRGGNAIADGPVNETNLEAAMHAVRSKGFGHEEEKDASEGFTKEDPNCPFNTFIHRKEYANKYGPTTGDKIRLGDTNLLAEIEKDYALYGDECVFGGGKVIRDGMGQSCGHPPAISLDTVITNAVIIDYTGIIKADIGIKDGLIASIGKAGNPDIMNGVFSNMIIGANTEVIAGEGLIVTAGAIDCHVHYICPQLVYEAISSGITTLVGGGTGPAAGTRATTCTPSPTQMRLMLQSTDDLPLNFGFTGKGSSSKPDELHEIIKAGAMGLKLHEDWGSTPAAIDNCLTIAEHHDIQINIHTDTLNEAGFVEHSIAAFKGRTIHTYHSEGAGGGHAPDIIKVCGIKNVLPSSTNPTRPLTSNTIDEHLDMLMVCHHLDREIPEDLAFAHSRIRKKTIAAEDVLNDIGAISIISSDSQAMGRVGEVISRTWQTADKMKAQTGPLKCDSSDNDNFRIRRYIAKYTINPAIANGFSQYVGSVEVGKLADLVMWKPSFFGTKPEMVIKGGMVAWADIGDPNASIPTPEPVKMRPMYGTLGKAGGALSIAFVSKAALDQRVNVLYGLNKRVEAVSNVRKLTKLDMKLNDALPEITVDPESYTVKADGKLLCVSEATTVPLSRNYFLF
[4] abbreviates: Enzyme (SEM ±) B.P Urease, IC50, mean ± SEM.
[5] abbreviates: Enzyme (SEM ±) J.B Urease, IC50, mean ± SEM.

“And” between values parts separate entries of the source, which are not always exact repeats. Identical values can stand only once. Like-named read-outs stand apart in the source and are kept apart here.

α-Glucosidase, sequence (P53341 whole entry): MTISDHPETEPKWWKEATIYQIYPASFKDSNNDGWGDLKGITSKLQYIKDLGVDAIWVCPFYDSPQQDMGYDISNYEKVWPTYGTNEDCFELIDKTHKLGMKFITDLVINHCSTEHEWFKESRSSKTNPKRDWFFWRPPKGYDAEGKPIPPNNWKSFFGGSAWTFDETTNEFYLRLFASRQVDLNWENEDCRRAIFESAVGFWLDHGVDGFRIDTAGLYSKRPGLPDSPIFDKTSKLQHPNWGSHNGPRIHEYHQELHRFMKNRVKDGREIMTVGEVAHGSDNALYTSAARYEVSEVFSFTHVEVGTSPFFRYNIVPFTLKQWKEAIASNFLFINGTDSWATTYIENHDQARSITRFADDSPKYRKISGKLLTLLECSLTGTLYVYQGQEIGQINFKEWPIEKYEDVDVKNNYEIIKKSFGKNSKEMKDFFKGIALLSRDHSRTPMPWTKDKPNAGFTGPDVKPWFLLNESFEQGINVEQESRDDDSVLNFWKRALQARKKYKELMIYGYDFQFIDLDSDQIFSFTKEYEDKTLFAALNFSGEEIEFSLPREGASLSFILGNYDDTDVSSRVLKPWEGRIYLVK

Consider `C=CCN(c1nccs1)S(=O)(=O)c1ccc(F)cc1` [Compound 31, N-Allyl-4-fluoro-N-(thiazol-2-yl)benzenesulfonamide], for which the “ABTS % Scavenging” value was determined as 29.31 ± 0.2% in the experiment “ABTS method” (10 μM); 37.15 ± 0.28% in “ABTS method” (20 μM); 41.11 ± 0.39% in “ABTS method” (30 μM); 47.12 ± 0.17% in the experiment “ABTS method” (40 μM); 73.04 ± 0.12% in “ABTS method” (50 μM). Also, the half-maximal inhibitory concentration (IC50) in the experiment “ABTS method” amounted to 46.13 ± 0.13 µM; in experiment [1] (setting [4]) it was 51.39 ± 0.11 µM; in experiment [2], 66.3 ± 0.2 µM; in experiment [3], 60 ± 0.05 µM; against jack bean urease (setting [5]) it was 46.02 ± 0.05 µM. The “Type of Inhibition (α-glucosidase and α-amylase)” value (“Type of Inhibition” below) on α-Glucosidase is recorded as “Non-competitive”. Also, the “DPPH % Scavenging” value in experiment [2] (25 μM) turned out to be 34.02 ± 0.1%; in experiment [2] (50 μM), 43.1 ± 0.13%; in experiment [2] (75 μM) it was 73.2 ± 0.5%; in experiment [2] (100 μM) it was 90.5 ± 0.11%. Further, the “superoxide anion % scavenging” value in experiment [3] (25 μM) came to 25 ± 0.11%; in experiment [3] (50 μM), 46 ± 0.05%; in experiment [3] (75 μM) it was 79 ± 0.33%; in experiment [3] (100 μM), 104 ± 0.22%. In addition, the “Types of inhibition (urease)” value on jack bean urease was “Non-competitive”.
Regarding `C=CCN(c1nccs1)S(=O)(=O)c1ccccc1` [Compound 29, N-allyl-N-(thiazol-2-yl)benzenesulfonamide], the “ABTS % Scavenging” value in the experiment “ABTS method” (10 μM) was 19.2 ± 0.5%; in the experiment “ABTS method” (20 μM), 23.07 ± 0.13%; in the experiment “ABTS method” (30 μM) it was 45.01 ± 0.19%; in the experiment “ABTS method” (40 μM), 74.12 ± 0.17%; in the experiment “ABTS method” (50 μM), 89.19 ± 0.12%. The IC50 in “ABTS method” was 43.21 ± 0.15 µM; in experiment [1] (setting [4]) it was 23.02 ± 0.15 µM; in experiment [2], 52.5 ± 0.11 µM; in experiment [3] it was 43 ± 0.17 µM; on jack bean urease (setting [5]), 21.22 ± 0.17 µM. The “Type of Inhibition” value on α-Glucosidase is given as “Non-competitive”. For the same compound, the “DPPH % Scavenging” value in experiment [2] (25 μM) turned out to be 34.5 ± 0.21%; in experiment [2] (50 μM) it was 49.1 ± 0.13%; in experiment [2] (75 μM), 77.2 ± 0.7%; in experiment [2] (100 μM) it was 93.5 ± 0.08%. The “superoxide anion % scavenging” value in experiment [3] (25 μM) turned out to be 28 ± 0.07%; in experiment [3] (50 μM) it was 73 ± 0.20%; in experiment [3] (75 μM), 85 ± 0.13%; in experiment [3] (100 μM), 96 ± 0.32%. For the same compound, the “Types of inhibition (urease)” value on jack bean urease was “Non-competitive”.
Take `O=S(=O)(c1ccccc1)N(Cc1ccccc1)c1nccs1` [Compound 22, N-Benzyl-N-(thiazol-2-yl)benzenesulfonamide]: the “ABTS % Scavenging” value in “ABTS method” (10 μM) was found to be 12.04 ± 0.01%; in “ABTS method” (20 μM), 27.2 ± 0.5%; in “ABTS method” (30 μM), 47.03 ± 0.06%; in “ABTS method” (40 μM) it was 66.11 ± 0.31%; in the experiment “ABTS method” (50 μM), 86.13 ± 0.12%. For the same compound, the 50% inhibitory concentration (IC50) in “ABTS method” turned out to be 40.01 ± 0.01 µM; in experiment [1] (setting [4]), 18.7 ± 0.23 µM; in experiment [2], 57.2 ± 0.07 µM; in experiment [3], 40 ± 0.06 µM; at jack bean urease (setting [5]) it was 15.31 ± 0.09 µM. Also, the “Type of Inhibition” value on α-Glucosidase is reported as “Non-competitive”. Further, the “DPPH % Scavenging” value in experiment [2] (25 μM) was determined as 31.4 ± 0.08%; in experiment [2] (50 μM), 50.1 ± 0.11%; in experiment [2] (75 μM), 66.1 ± 0.23%; in experiment [2] (100 μM), 79.5 ± 0.05%. Besides, the “superoxide anion % scavenging” value in experiment [3] (25 μM) is given as 35 ± 0.02%; in experiment [3] (50 μM), 57 ± 0.15%; in experiment [3] (75 μM) it was 80 ± 0.25%; in experiment [3] (100 μM), 87 ± 0.15%. Moreover, the “Types of inhibition (urease)” value on jack bean urease is listed as “Competitive”.
As for `O=S(=O)(c1ccc(Br)cc1)N(Cc1ccccc1)c1nccs1` [Compound 21, N-benzyl-4-bromo-N-(thiazol-2-yl)benzenesulfonamide], the “ABTS % Scavenging” value in “ABTS method” (10 μM) turned out to be 15.1 ± 0.05%; in “ABTS method” (20 μM), 30.5 ± 0.04%; in “ABTS method” (30 μM) it was 46.03 ± 0.11%; in the experiment “ABTS method” (40 μM) it was 72.05 ± 0.15%; in “ABTS method” (50 μM) it was 90.03 ± 0.51%. In addition, the concentration for half-maximal inhibition (IC50) in “ABTS method” was ~33 µM and 33 µM; in experiment [1] (setting [4]), 27 ± 0.48 µM; in experiment [2], ~45.2 µM and 45.2 µM; in experiment [3] it was 45 ± 0.03 µM; against jack bean urease (setting [5]), 23.06 ± 0.11 µM. In addition, the “Type of Inhibition” value on α-Glucosidase was “Competitive”. Besides, the “DPPH % Scavenging” value came out at 35.1 ± 0.05% in experiment [2] (25 μM), 63.5 ± 0.11% in experiment [2] (50 μM), 90.5 ± 0.16% in experiment [2] (75 μM) and 99.1 ± 0.32% in experiment [2] (100 μM). In addition, the “superoxide anion % scavenging” value in experiment [3] (25 μM) was found to be 33 ± 0.3%; in experiment [3] (50 μM), 57 ± 0.13%; in experiment [3] (75 μM) it was 82 ± 0.01%; in experiment [3] (100 μM), 86 ± 0.11%. Besides, on jack bean urease, the “Types of inhibition (urease)” value is “Non-competitive”.
In the case of `C=CCN(c1nccs1)S(=O)(=O)c1ccc([N+](=O)[O-])cc1` [Compound 32, N-Allyl-4-nitro-N-(thiazol-2-yl)benzenesulfonamide], the “ABTS % Scavenging” value was determined as 12.02 ± 0.03% in “ABTS method” (10 μM); 25.03 ± 0.01% in “ABTS method” (20 μM); 49.01 ± 0.09% in the experiment “ABTS method” (30 μM); 75.03 ± 0.02% in the experiment “ABTS method” (40 μM); 94.06 ± 0.21% in the experiment “ABTS method” (50 μM). The IC50 was 31.01 ± 0.09 µM in the experiment “ABTS method”; 57.89 ± 0.18 µM in experiment [1] (setting [4]); 46.2 ± 0.01 µM in experiment [2]; 49 ± 0.12 µM in experiment [3]; 52.1 ± 1.12 µM against jack bean urease (setting [5]). In addition, on α-Glucosidase, the “Type of Inhibition” value is “Non-competitive”. Further, the “DPPH % Scavenging” value in experiment [2] (25 μM) turned out to be 39.2 ± 0.2%; in experiment [2] (50 μM), 53.5 ± 0.3%; in experiment [2] (75 μM), 64.4 ± 0.01%; in experiment [2] (100 μM), 88.2 ± 0.2%. Further, the “superoxide anion % scavenging” value in experiment [3] (25 μM) amounted to 15 ± 0.05%; in experiment [3] (50 μM), 32 ± 0.02%; in experiment [3] (75 μM), 67 ± 0.11%; in experiment [3] (100 μM), 97 ± 0.51%. Further, the “Types of inhibition (urease)” value at jack bean urease is listed as “Non-competitive”. For the same compound, the “inhibition against both enzymes (J.B. and B.P urease), in words” value at jack bean urease is “weak inhibition”.
Turning to `O=[N+]([O-])c1ccc(S(=O)(=O)N(Cc2ccccc2)c2nccs2)cc1` [Compound 25, N-benzyl-4-nitro-N-(thiazol-2-yl)benzenesulfonamide], the “ABTS % Scavenging” value in “ABTS method” (10 μM) stood at 09.01 ± 0.09%; in the experiment “ABTS method” (20 μM), 28.05 ± 0.04%; in “ABTS method” (30 μM), 43.09 ± 0.01%; in “ABTS method” (40 μM) it was 70.02 ± 0.03%; in “ABTS method” (50 μM) it was 81.03 ± 0.91%. The half-maximal inhibitory concentration (IC50) stood at 29.01 ± 0.14 µM in the experiment “ABTS method”, 53.32 ± 0.21 µM in experiment [1] (setting [4]), 47.1 ± 0.08 µM in experiment [2] and 48.1 ± 1.19 µM against jack bean urease (setting [5]). Besides, the “Type of Inhibition” value on α-Glucosidase is listed as “Non-competitive”. Besides, the “DPPH % Scavenging” value in experiment [2] (25 μM) is given as 35.2 ± 0.2%; in experiment [2] (50 μM), 57.8 ± 0.11%; in experiment [2] (75 μM), 71.6 ± 0.03%; in experiment [2] (100 μM) it was 85.1 ± 0.41%. Further, the “Types of inhibition (urease)” value at jack bean urease is given as “Non-competitive”. For the same compound, at jack bean urease, the “inhibition against both enzymes (J.B. and B.P urease), in words” value is given as “weak inhibition”.
`O=C1O[C@H]([C@@H](O)CO)C(O)=C1O` [Ascorbic acid, reference compound]: the “DPPH % Scavenging” value was 70.3 ± 0.01% and 68.2 ± 0.17% and 58.1 ± 0.05% and 69.3 ± 0.41% in experiment [2] (50 μM); 85.3 ± 0.01% and 88.1 ± 0.02% and 79.1 ± 0.12% and 95.3 ± 0.01% in experiment [2] (75 μM); 97.2 ± 0.2% and 94.2 ± 0.5% and 84.2 ± 0.18% and 105.2 ± 0.2% in experiment [2] (100 μM). For the same compound, the IC50 is 30.4 µM and 42.2 µM and 45.1 µM and 35 µM in experiment [2]; 33.4 µM and 35.4 µM and 39.1 µM and 38 µM in experiment [3]. The “superoxide anion % scavenging” value in experiment [3] (25 μM) was 39 ± 0.09% and 49 ± 0.05% and 35 ± 0.33% and 25 ± 0.03%; in experiment [3] (50 μM), 55 ± 0.05% and 53 ± 0.03% and 57 ± 0.13% and 60 ± 0.07%; in experiment [3] (75 μM), 77 ± 0.12% and 75 ± 0.15% and 86 ± 0.53% and 67 ± 0.11%; in experiment [3] (100 μM) it was 90 ± 0.02% and 93 ± 0.01% and 99 ± 0.11% and 82 ± 0.01%.
Consider `Cc1c(C)c2c(c(C)c1O)CCC(C)(C(=O)O)O2` (centres unmarked) [Trolox, reference compound], for which the “ABTS % Scavenging” value is 36.08 ± 0.1% and 26.05 ± 0.03% and 35.01 ± 0.3% and 18.08 ± 0.1% in “ABTS method” (10 μM); 58.02 ± 0.62% and 55.02 ± 0.12% and 65.2 ± 0.1% and 40.02 ± 0.62% in the experiment “ABTS method” (20 μM); 67.03 ± 0.02% and 70.03 ± 0.01% and 77.31 ± 0.07% and 55.03 ± 0.02% in the experiment “ABTS method” (30 μM); 85.01 ± 0.06% and 82.01 ± 0.05% and 89.01 ± 0.5% and 84.01 ± 0.06% in the experiment “ABTS method” (40 μM); 105.02 ± 0.02% and 109.2 ± 0.22% and 105.12 ± 0.21% and 93.02 ± 0.02% in “ABTS method” (50 μM). The 50% inhibitory concentration (IC50) in “ABTS method” was 16.4 µM and 19.4 µM and 17.5 µM and 20.3 µM.
`NC(N)=S` [Thiourea, reference compound]: the half-inhibitory concentration (IC50) was 14.08 ± 0.05 µM in experiment [1] (read-out: Enzyme (SEM ±) B.P Urease, IC50, mean ± SEM) and 10.12 ± 0.08 µM on jack bean urease (read-out: Enzyme (SEM ±) J.B Urease, IC50, mean ± SEM).
